According to article PMC6388690 (Journal of medicinal chemistry, 2018):
Where a name gives a salt, the structure may show the parent alone. One block for each compound: values may come before it.

Tests used:
t(8;21) leukemia = conditions: 7.5 and 15 mg/kg; cited from earlier work
[1] = system: MDA-MB-231 xenograft tumors; assay: MDA-MB-231 orthotopic xenograft tumor growth in nude mice; assay type: in vivo; conditions: intraperitoneal; for inhibitory effect on tumor growth compared to vehicle: daily
Summary of the method: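 Female nude mice aged 6–8 weeks, kept in a barrier unit on a 12 h light–dark cycle. Freshly harvested MDA-MB-231 cells (1.0 × 106 in 100 μL PBS) injected into the no. 3 mammary fat pad, then mice randomized into 4 groups. Once tumours reached 80–100 mm3, daily ip test compound (10 or 15 mg/kg), parent natural product or vehicle, all dissolved in DMSO. Tumour volume (V = 0.5 × L × W2) and body weight measured daily; mean ± SEM.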

[2] = relatively long time (hours); cited from earlier work
[3] = system: MCF-7 and MDA-MB-231 cells; assay: MTT growth inhibition screen in two breast cancer cell lines; assay type: cell-based, human; conditions: MCF-7 and MDA-MB-231, MTT
Summary of the method: (§1)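 MTT proliferation assay: cells seeded at 1 × 10^4 per well and treated with DMSO or test compound at 0.1, 0.33, 1.0, 3.3 and 10 μM for 72 h. MTT reagent added, then OD 560 nm read after 1 h at 37°C. Quadruplicate wells per concentration.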

MCF-7 cells [4] = assay: Colony-formation assay; assay type: cell-based, human; conditions: MCF-7, low micromolar concentrations, 2 weeks
MDA-MB-231 cells [5] = assay: MTT cell proliferation assay; assay type: cell-based, human
Summary of the method: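 MDA-MB-231 cells seeded at 1 × 10^4 per well, then exposed to DMSO vehicle or test compound at 0.1, 0.33, 1.0, 3.3 and 10 μM for 72 h. Proliferation read by MTT reagent, with OD at 560 nm after 1 h at 37°C. Quadruplicate wells per concentration. Mean ± SD of at least three independent experiments; one-way ANOVA across groups.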

MCF-7 cells [6] = assay: MTT cell proliferation assay; assay type: cell-based, human
Summary of the method: as §1

cleaved PARP = assay: Western-blot analysis of apoptosis biomarkers; assay type: cell-based, human; conditions: MDA-MB-231, 48 h, dose-dependent
Summary of the method: (§2)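 MDA-MB-231 cells given DMSO or test compound at several concentrations for 48 h, then lysed. Protein measured by Bradford (BSA standard); 40 μg resolved by SDS-PAGE and transferred to NC membrane. Blocked in 5% nonfat milk, then primaries overnight: Bcl-2 1:200, cleaved PARP 1:500, NF-κB 1:1000, Bax 1:1000, β-actin 1:2000. Secondary antibody applied; bands detected by ECL.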

SK-BR3 cells [7] = assay: Colony-formation assay; assay type: cell-based, human; conditions: SK-BR3, low micromolar concentrations, 2 weeks
MDA-MB-231 cells [8] = assay: Cellular apoptosis assay; assay type: cell-based, human; conditions: 48 h
Summary of the method: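 MDA-MB-231 cells, 2.5 × 10^5 per well, exposed to DMSO vehicle or test compound (1, 5, 10, 15 or 20 μM) for 48 h. Adherent and floating cells pooled and washed in PBS, then resuspended in PBS with 1% BSA plus Annexin V and dead-cell reagent for 20 min at room temperature. Read immediately on a cell analyzer; mean ± SD, ≥3 independent experiments.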

MDA-MB-468 cells [9] = assay: Colony-formation assay; assay type: cell-based, human; conditions: MDA-MB-468, low micromolar concentrations, 2 weeks
SK-BR3 cells [10] = assay: MTT cell proliferation assay; assay type: cell-based, human
Summary of the method: as §1

MDA-MB-231 cells [11] = assay: Colony-formation assay; assay type: cell-based, human; conditions: MDA-MB-231, low micromolar concentrations, 2 weeks
MDA-MB-468 cells [12] = assay: MTT cell proliferation assay; assay type: cell-based, human
Summary of the method: as §1

MCF-10A cells = assay: Growth inhibition on normal mammary epithelial cells; assay type: cell-based, human; conditions: 48 h
Summary of the method: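 Normal mammary epithelial MCF-10A cells treated for 48 h with varying concentrations of test compound or the parent natural product. Mean ± SD of three independent experiments. Student t-test against the parent natural product at the same concentration.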

Bcl-2 to Bax ratio = assay: Western-blot analysis of apoptosis biomarkers; assay type: cell-based, human; conditions: MDA-MB-231, 48 h
Summary of the method: as §2

NF-κB (p65) = assay: Western-blot analysis of apoptosis biomarkers; assay type: cell-based, human; conditions: MDA-MB-231, 48 h, dose-dependent
Summary of the method: as §2

[13] = Reactivity with GSH monitored by 1H NMR; conditions: 37°C, 1.5–2 equiv GSH, pH 7.4, compared to oridonin
[14] = 2 equiv of GSH at pH 7.4; cited from earlier work
[15] = microsomes

SMILES: C=C1C(=O)[C@]23[C@H](O)[C@H]1CC[C@H]2[C@@]12CO[C@]3(O)[C@@H](O)[C@@H]1C(C)(C)CC[C@@H]2O [oridonin]
inhibition of tumor growth (t(8;21) leukemia): Inhibition of tumor growth in t(8;21) leukemia murine model (7.5 and 15 mg/kg) | antitumor efficacy, 44 versus oridonin ([1]; 10 mg/kg): comparable efficacy | stability in strong acidic or basic media [2]: not stable

SMILES: C=CCNc1nc2c(s1)CC(C)(C)[C@H]1[C@H](O)[C@]3(O)OC[C@@]21[C@@H]1CC[C@@H]2[C@@H](O)[C@@]13C(=O)C21CN1C(=O)OCC1c2ccccc2-c2ccccc21 (stereo partly drawn) [Compound 42]
antiproliferative activity (in words) [3]: moderate activities

SMILES: C=CC(=O)N1CC12C(=O)[C@@]13[C@@H]4OC(C)(C)O[C@@]15OC[C@@]1([C@H]([C@@H]5O)C(C)(C)CC[C@@H]1O)[C@@H]3CC[C@H]42 (stereo partly drawn) [Compound 44]
inhibition of colony formation (MCF-7 cells [4]): significantly inhibit the colony formation | suppression of proliferation (dose-dependent) (MDA-MB-231 cells [5]): suppressed the proliferation | suppression of proliferation (dose-dependent) (MCF-7 cells [6]): suppressed the proliferation | cleaved PARP expression (cleaved PARP): up-regulation | inhibition of colony formation (SK-BR3 cells [7]): significantly inhibit the colony formation | apoptotic cells (early and late apoptosis together) (MDA-MB-231 cells [8]; 10 μM): 18.2% | apoptotic cells (early and late apoptosis together) (MDA-MB-231 cells [8]; 15 μM): 26.8% | apoptotic cells (early and late apoptosis together) (MDA-MB-231 cells [8]; 20 μM): 47.6% | antitumor efficacy, 44 versus oridonin ([1]; 10 mg/kg): comparable efficacy | inhibitory effect on tumor growth compared to vehicle ([1]; 10 mg/kg): significant inhibitory effect | inhibitory effect on tumor growth compared to vehicle ([1]; 15 mg/kg): significant inhibitory effect | inhibitory effect on tumor growth compared to the oridonin group ([1]; 15 mg/kg, one-way ANOVA p = 0.0023): better inhibitory effect | inhibition of colony formation (MDA-MB-468 cells [9]): significantly inhibit the colony formation | suppression of proliferation (dose-dependent) (SK-BR3 cells [10]): suppressed the proliferation | inhibition of colony formation (MDA-MB-231 cells [11]): significantly inhibit the colony formation | suppression of proliferation (dose-dependent) (MDA-MB-468 cells [12]): suppressed the proliferation | growth-inhibitory activity against MCF-10A in comparison to oridonin (MCF-10A cells; 0–10 μM): comparable | growth-inhibitory activity against MCF-10A in comparison to oridonin (MCF-10A cells; 15~100 μM): significantly lower | ratio of Bcl-2 to Bax (Bcl-2 to Bax ratio): reduced | NF-κB (p65) protein expression (NF-κB (p65)): down-regulation

Reactivity / stability of covalent warhead toward GSH (in words) [13]: may enhance the enone’s reactivity
SMILES: C=C1C(=O)[C@]23[C@H](OC(=O)[C@H](C)N)[C@H]1CC[C@H]2[C@@]12CO[C@@]3(O)[C@@H](O)[C@@H]1C(C)(C)CC[C@@H]2O.O=C(O)C(F)(F)F [Compound 14]

SMILES: COC(=O)/C=C/C(=O)OC [dimethyl fumarate]
half-life with GSH [14]: 50 to 60 min

SMILES: CCC(=O)N1CC12C(=O)[C@@]13[C@@H]4OC(C)(C)O[C@@]15OC[C@@]1([C@H]([C@@H]5O)C(C)(C)CC[C@@H]1O)[C@@H]3CC[C@H]42 (stereo partly drawn) [Compound 45]
antiproliferative activity (in words) [3]: complete loss of activity

SMILES: C=CCNc1nc2c(s1)CC(C)(C)[C@H]1[C@H](O)[C@]3(O)OC[C@@]21[C@@H]1CC[C@@H]2[C@@H](O)[C@@]13C(=O)C21CN1 (stereo partly drawn) [Compound 43]
antiproliferative activity (in words) [3]: moderate activities

SMILES: CC1(C)O[C@@H]2[C@H]3CC[C@H]4[C@@]56CO[C@@](O1)([C@@H](O)[C@@H]5C(C)(C)CC[C@@H]6O)[C@@]24C(=O)C31CN1 (stereo partly drawn) [Compound 25, (2R,3′S,3a′R,3a1′R,6a′R,7′S,11′S,11a′S)-7′,11′-Dihydroxy-5′,5′,8′,8′-tetramethyldecahydro-2′H-spiro[aziridine-2,15′-[6a,11a]-(epoxymethano)[3,3a1]ethanophenanthro[1,10-de][1,3]dioxin]-14’-one]
microsomal stability compared to oridonin [15]: higher microsomal and plasma stability

SMILES: C=C1C(=O)[C@@]23[C@@H]4OC(C)(C)O[C@@]25OC[C@@]2([C@H]([C@@H]5O)C(C)(C)CC[C@@H]2O)[C@@H]3CC[C@@H]14 [Compound 20]
Reactivity / stability of covalent warhead toward GSH (in words) [13]: slightly weakens the reactivity of the enone
